Assay results reported in ChEMBL document CHEMBL3046448, “Design and syntheses of novel phthalazin-1(2H)-one derivatives as acetohydroxyacid synthase inhibitors” (J Agric Food Chem, 2006).

Assays:
Brassica juncea [1] = test: Herbicidal activity against Brassica juncea assessed as growth inhibition at 150 g ai/ha applied as pre-emergence treatment 24 hr after weeds seeds sowing under green house conditions measured 15 days post compound treatment; format: functional; settings: read-out: GI
Summary of the method: (§1)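 Pre-emergence spray applied 24 h after sowing weeds in pots in a greenhouse. Clay soil: pH 6.5, 1.6% organic matter, 37.3% clay, CEC 12.1 cmol/kg. Formulation: 100 g/L emulsified concentrate (DMF solvent, TW-80 emulsifier) diluted with water to 150 g ai/ha. Untreated and DMF-treated controls. Growth inhibition judged visually at 15 days: ++ >80%, + 50-80%, − <50%.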

Setaria viridis [2] = test: Herbicidal activity against Setaria viridis (green foxtail) assessed as growth inhibition at 150 g ai/ha applied as pre-emergence treatment 24 hr after weeds seeds sowing under green house conditions measured 15 days post compound treatment; format: functional; settings: read-out: GI; summary of the method: as §1
Echinochloa crus-galli [3] = test: Herbicidal activity against Echinochloa crus-galli (barnyard grass) assessed as growth inhibition at 150 g ai/ha applied as pre-emergence treatment 24 hr after weeds seeds sowing under green house conditions measured 15 days post compound treatment; format: functional; settings: read-out: GI; summary of the method: as §1
Setaria viridis [4] = test: Herbicidal activity against Setaria viridis (green foxtail) assessed as growth inhibition at 150 g ai/ha applied as post-emergence treatment under green house conditions measured 15 days post compound treatment; format: functional; settings: 360 h, read-out: GI
Summary of the method: (§2)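 Monocot weeds grown in pots in a greenhouse and sprayed post-emergence at the one-leaf stage. Clay soil: pH 6.5, 1.6% organic matter, 37.3% clay, CEC 12.1 cmol/kg. Formulation: 100 g/L emulsified concentrate (DMF, TW-80) diluted with water to 150 g ai/ha. Untreated and DMF controls included. Growth inhibition scored visually after 15 days: ++ >80%, + 50-80%, − <50%.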

[5] = target: T1, Acetolactate synthase, chloroplastic (Arabidopsis thaliana, UniProt P17597); test: Inhibition of wild type Arabidopsis thaliana acetohydroxyacid synthase
T1 sequence (P17597 whole entry): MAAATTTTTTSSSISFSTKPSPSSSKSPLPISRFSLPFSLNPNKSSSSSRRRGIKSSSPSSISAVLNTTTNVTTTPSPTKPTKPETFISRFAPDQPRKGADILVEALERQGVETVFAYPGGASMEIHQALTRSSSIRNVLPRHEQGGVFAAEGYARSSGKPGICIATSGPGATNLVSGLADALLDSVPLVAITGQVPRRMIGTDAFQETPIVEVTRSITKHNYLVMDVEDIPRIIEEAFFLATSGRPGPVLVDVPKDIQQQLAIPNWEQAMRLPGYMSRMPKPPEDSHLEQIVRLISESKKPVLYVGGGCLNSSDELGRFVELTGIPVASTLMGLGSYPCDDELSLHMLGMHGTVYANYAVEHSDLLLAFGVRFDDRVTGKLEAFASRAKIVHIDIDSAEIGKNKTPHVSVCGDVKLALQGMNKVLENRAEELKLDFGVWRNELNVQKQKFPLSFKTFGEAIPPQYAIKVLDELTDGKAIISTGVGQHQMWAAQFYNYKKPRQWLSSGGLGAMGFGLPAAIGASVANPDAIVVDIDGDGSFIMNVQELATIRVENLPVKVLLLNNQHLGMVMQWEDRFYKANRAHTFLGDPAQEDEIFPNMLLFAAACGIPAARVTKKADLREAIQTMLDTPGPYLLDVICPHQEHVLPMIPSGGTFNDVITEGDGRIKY

Amaranthus retroflexus [6] = test: Herbicidal activity against Amaranthus retroflexus assessed as growth inhibition at 150 g ai/ha applied as pre-emergence treatment 24 hr after weeds seeds sowing under green house conditions measured 15 days post compound treatment; format: functional; settings: read-out: GI; summary of the method: as §1
Echinochloa crus-galli [7] = test: Herbicidal activity against Echinochloa crus-galli (barnyard grass) assessed as growth inhibition at 150 g ai/ha applied as post-emergence treatment under green house conditions measured 15 days post compound treatment; format: functional; settings: 360 h, read-out: GI; summary of the method: as §2
Chenopodium album [8] = test: Herbicidal activity against Chenopodium album assessed as growth inhibition at 150 g ai/ha applied as post-emergence treatment under green house conditions measured 15 days post compound treatment; format: functional; settings: 360 h, read-out: GI
Summary of the method: (§3)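 Post-emergence spray on pot-grown dicot weeds at the two-leaf stage in a greenhouse. Clay soil: pH 6.5, 1.6% organic matter, 37.3% clay, CEC 12.1 cmol/kg. Formulation: 100 g/L DMF/TW-80 emulsified concentrate, water-diluted to 150 g ai/ha. Untreated and DMF solvent controls. Visual inhibition rating at 15 days: ++ >80%, + 50-80%, − <50%.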

Digitaria sanguinalis [9] = test: Herbicidal activity against Digitaria sanguinalis (hairy crabgrass) assessed as growth inhibition at 150 g ai/ha applied as post-emergence treatment under green house conditions measured 15 days post compound treatment; format: functional; settings: 360 h, read-out: GI; summary of the method: as §2
Digitaria sanguinalis [10] = test: Herbicidal activity against Digitaria sanguinalis (hairy crabgrass) assessed as growth inhibition at 150 g ai/ha applied as pre-emergence treatment 24 hr after weeds seeds sowing under green house conditions measured 15 days post compound treatment; format: functional; settings: read-out: GI; summary of the method: as §1
Chenopodium album [11] = test: Herbicidal activity against Chenopodium album assessed as growth inhibition at 150 g ai/ha applied as pre-emergence treatment 24 hr after weeds seeds sowing under green house conditions measured 15 days post compound treatment; format: functional; settings: read-out: GI; summary of the method: as §1
Amaranthus retroflexus [12] = test: Herbicidal activity against Amaranthus retroflexus assessed as growth inhibition at 150 g ai/ha applied as post-emergence treatment under green house conditions measured 15 days post compound treatment; format: functional; settings: 360 h, read-out: GI; summary of the method: as §3
Brassica juncea [13] = test: Herbicidal activity against Brassica juncea assessed as growth inhibition at 150 g ai/ha applied as post-emergence treatment under green house conditions measured 15 days post compound treatment; format: functional; settings: 360 h, read-out: GI; summary of the method: as §3

`COc1cc(OC)nc(Oc2cccc3c(C)nn(Cc4ccc(Cl)cc4)c(=O)c23)n1` gave an inhibition of growth at 150 g/ha (Brassica juncea [1]) of less than 50%, an inhibition of growth at 150 g/ha (Setaria viridis [2]) of less than 50% and an inhibition of growth at 150 g/ha (Echinochloa crus-galli [3]) of less than 50%. It also gave an inhibition of growth at 150 g/ha (Setaria viridis [4]) of less than 50%, a Ki [5] of 203 µM and an inhibition of growth at 150 g/ha (Amaranthus retroflexus [6]) of less than 50%. For the same compound, the inhibition of growth at 150 g/ha (Echinochloa crus-galli [7]) was less than 50%, the inhibition of growth at 150 g/ha (Chenopodium album [8]) was less than 50% and the inhibition of growth at 150 g/ha (Digitaria sanguinalis [9]) was less than 50%. For the same compound, the inhibition of growth at 150 g/ha (Digitaria sanguinalis [10]) was less than 50%, the inhibition of growth at 150 g/ha (Chenopodium album [11]) was less than 50% and the inhibition of growth at 150 g/ha (Amaranthus retroflexus [12]) was less than 50%. For the same compound, the inhibition of growth at 150 g/ha (Brassica juncea [13]) was less than 50%.
With `COc1cc(OC)nc(Oc2cccc3c(C)nn(Cc4cc(C)ccc4[N+](=O)[O-])c(=O)c23)n1` the inhibition of growth at 150 g/ha (Brassica juncea [1]) was less than 50%, the inhibition of growth at 150 g/ha (Setaria viridis [2]) was less than 50% and the inhibition of growth at 150 g/ha (Echinochloa crus-galli [3]) was less than 50%. It also gave an inhibition of growth at 150 g/ha (Setaria viridis [4]) of 50%, a Ki [5] of 310 µM and an inhibition of growth at 150 g/ha (Amaranthus retroflexus [6]) of less than 50%. The inhibition of growth at 150 g/ha (Echinochloa crus-galli [7]) was 50%, the inhibition of growth at 150 g/ha (Chenopodium album [8]) was 50% and the inhibition of growth at 150 g/ha (Digitaria sanguinalis [9]) was less than 50%. It also gave an inhibition of growth at 150 g/ha (Digitaria sanguinalis [10]) of less than 50%, an inhibition of growth at 150 g/ha (Chenopodium album [11]) of less than 50% and an inhibition of growth at 150 g/ha (Amaranthus retroflexus [12]) greater than 80%. It also gave an inhibition of growth at 150 g/ha (Brassica juncea [13]) of 50%.
`COc1cc(OC)nc(Oc2cccc3c(C)nn(Cc4ccccc4Cl)c(=O)c23)n1` showed an inhibition of growth at 150 g/ha (Brassica juncea [1]) of less than 50%, an inhibition of growth at 150 g/ha (Setaria viridis [2]) of less than 50% and an inhibition of growth at 150 g/ha (Echinochloa crus-galli [3]) of less than 50%. The inhibition of growth at 150 g/ha (Setaria viridis [4]) was less than 50%, the Ki [5] was 210 µM and the inhibition of growth at 150 g/ha (Amaranthus retroflexus [6]) was less than 50%. For the same compound, the inhibition of growth at 150 g/ha (Echinochloa crus-galli [7]) was less than 50%, the inhibition of growth at 150 g/ha (Chenopodium album [8]) was less than 50% and the inhibition of growth at 150 g/ha (Digitaria sanguinalis [9]) was less than 50%. For the same compound, the inhibition of growth at 150 g/ha (Digitaria sanguinalis [10]) was less than 50%, the inhibition of growth at 150 g/ha (Chenopodium album [11]) was less than 50% and the inhibition of growth at 150 g/ha (Amaranthus retroflexus [12]) was less than 50%. It also gave an inhibition of growth at 150 g/ha (Brassica juncea [13]) of less than 50%.
Work on `COc1cc(OC)nc(Oc2cccc3c(C)nn(Cc4cccc(Cl)c4)c(=O)c23)n1` yielded an inhibition of growth at 150 g/ha (Brassica juncea [1]) of less than 50%, an inhibition of growth at 150 g/ha (Setaria viridis [2]) of less than 50% and an inhibition of growth at 150 g/ha (Echinochloa crus-galli [3]) of less than 50%. The inhibition of growth at 150 g/ha (Setaria viridis [4]) was less than 50%, the Ki [5] was 216 µM and the inhibition of growth at 150 g/ha (Amaranthus retroflexus [6]) was less than 50%. The inhibition of growth at 150 g/ha (Echinochloa crus-galli [7]) was 50%, the inhibition of growth at 150 g/ha (Chenopodium album [8]) was 50% and the inhibition of growth at 150 g/ha (Digitaria sanguinalis [9]) was less than 50%. For the same compound, the inhibition of growth at 150 g/ha (Digitaria sanguinalis [10]) was less than 50%, the inhibition of growth at 150 g/ha (Chenopodium album [11]) was less than 50% and the inhibition of growth at 150 g/ha (Amaranthus retroflexus [12]) was greater than 80%. The inhibition of growth at 150 g/ha (Brassica juncea [13]) was 50%.
`COc1cc(OC)nc(Oc2cccc3c(C)nn(Cc4ccccc4C)c(=O)c23)n1` showed an inhibition of growth at 150 g/ha (Brassica juncea [1]) of less than 50%, an inhibition of growth at 150 g/ha (Setaria viridis [2]) of less than 50% and an inhibition of growth at 150 g/ha (Echinochloa crus-galli [3]) of less than 50%. The inhibition of growth at 150 g/ha (Setaria viridis [4]) was 50%, the Ki [5] was 262 µM and the inhibition of growth at 150 g/ha (Amaranthus retroflexus [6]) was less than 50%. For the same compound, the inhibition of growth at 150 g/ha (Echinochloa crus-galli [7]) was less than 50%, the inhibition of growth at 150 g/ha (Chenopodium album [8]) was 50% and the inhibition of growth at 150 g/ha (Digitaria sanguinalis [9]) was less than 50%. The inhibition of growth at 150 g/ha (Digitaria sanguinalis [10]) was less than 50%, the inhibition of growth at 150 g/ha (Chenopodium album [11]) was less than 50% and the inhibition of growth at 150 g/ha (Amaranthus retroflexus [12]) was greater than 80%. It also gave an inhibition of growth at 150 g/ha (Brassica juncea [13]) of 50%.
`CCCCn1nc(C)c2cccc(Oc3nc(OC)cc(OC)n3)c2c1=O` showed an inhibition of growth at 150 g/ha (Brassica juncea [1]) of less than 50%, an inhibition of growth at 150 g/ha (Setaria viridis [2]) of less than 50% and an inhibition of growth at 150 g/ha (Echinochloa crus-galli [3]) of less than 50%. For the same compound, the inhibition of growth at 150 g/ha (Setaria viridis [4]) was 50%, the Ki [5] was 441 µM and the inhibition of growth at 150 g/ha (Amaranthus retroflexus [6]) was less than 50%. The inhibition of growth at 150 g/ha (Echinochloa crus-galli [7]) was 50%, the inhibition of growth at 150 g/ha (Chenopodium album [8]) was greater than 80% and the inhibition of growth at 150 g/ha (Digitaria sanguinalis [9]) was less than 50%. It also gave an inhibition of growth at 150 g/ha (Digitaria sanguinalis [10]) of less than 50%, an inhibition of growth at 150 g/ha (Chenopodium album [11]) of less than 50% and an inhibition of growth at 150 g/ha (Amaranthus retroflexus [12]) greater than 80%. It also gave an inhibition of growth at 150 g/ha (Brassica juncea [13]) of 50%.
With `CO/N=C(/C)c1cccc(Oc2nc(OC)cc(OC)n2)c1C(=O)OC` [PYRIMINOBAC-METHYL] the inhibition of growth at 150 g/ha (Brassica juncea [1]) was less than 50%, the inhibition of growth at 150 g/ha (Setaria viridis [2]) was less than 50% and the inhibition of growth at 150 g/ha (Echinochloa crus-galli [3]) was less than 50%. The Ki [5] was 49 µM, the inhibition of growth at 150 g/ha (Amaranthus retroflexus [6]) was less than 50% and the inhibition of growth at 150 g/ha (Echinochloa crus-galli [7]) was greater than 80%. The inhibition of growth at 150 g/ha (Chenopodium album [8]) was greater than 80%, the inhibition of growth at 150 g/ha (Digitaria sanguinalis [9]) was greater than 80% and the inhibition of growth at 150 g/ha (Digitaria sanguinalis [10]) was less than 50%. For the same compound, the inhibition of growth at 150 g/ha (Chenopodium album [11]) was less than 50% and the inhibition of growth at 150 g/ha (Amaranthus retroflexus [12]) was greater than 80%.
